The values that follow come from ChEMBL document CHEMBL1125811, “Potential antitumor agents. 63. Structure-activity relationships for side-chain analogues of the colon 38 active agent 9-oxo-9H-xanthene-4-acetic acid” (J Med Chem, 1991).

The nature of data set [1]: Relative measure of lipophilicity was determined by using 4'-(9-acridinylamino)-methanesulfonanilide as internal standard. It counts as physicochemical. Conditions: octanol/water. The procedure, abridged:
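Rm determined by liquid-liquid chromatography, with AMSA as internal standard.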

Data set [2] is filed under the species Mus musculus. Put plainly: Ability to cause early haemorrhagic necrosis of colon 38 tumors in mice. It counts as functional. More on the design: concentration or dose not given beside the values. The procedure, abridged: (§1)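 Colon 38 fragments implanted s.c. in BDF1 mice and grown to 4-8 mm diameter. Single i.p. dose of sodium salt in water, escalated in 1.5-fold steps up to 750 mg/kg or the maximum nonlethal dose. Triplicate testing, groups of five mice. Tumors excised after 24 h, formalin-fixed, H&E-stained and scored histologically: ++ for 90-100% necrosis, + for 50-90%, - for consistently <50%.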

Data set [3] relates to Mus musculus. Put plainly: Optimal dose to achieve the level of activity cited in colon 38 tumors after intraperitoneal administration in mice. Format: functional. Summed up:
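BDF1 mice bearing s.c. colon 38 tumors (4-8 mm) given a single i.p. dose of sodium salt in water. Full dose profile run at 1.5-fold intervals. Tumors removed at 24 h for histological necrosis scoring. Optimal dose is the minimum dose in mg/kg reaching the cited activity level.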

The species named for data set [4] is Mus musculus. The data set is described as follows: The compound was evaluated for its ability to cause early haemorrhagic necrosis of colon 38 tumors in mice; Value ranges from 50-90%. Format: functional. The procedure, abridged:
as §1

A short description of data set [5]: Range of dose (highest nontoxic to minimum effective) over which 50-90% necrosis was achieved in mice. On the set-up: unit not given here. The procedure, abridged: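 Single i.p. dose of sodium salt in water to BDF1 mice bearing s.c. colon 38 tumors. Doses escalated 1.5-fold. Tumor necrosis read histologically at 24 h. Range recorded from highest nontoxic to minimum effective dose giving 50-90% necrosis, only where activity occurred at more than one dose level.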

In data set [1], `COC(C(=O)O)c1cccc2c(=O)c3ccccc3oc12` (configuration not stated) showed a Rm of 0.49. In the data set listed under Mus musculus [2], this molecule registered an Activity of less than 50%. In the data set with Mus musculus [3], this molecule displayed an OD of 750 mg/kg.

`O=C(O)CCc1cccc2c(=O)c3ccccc3oc12` showed a Rm in data set [1] of 0.7. For the same molecule, the Activity in the data set filed under Mus musculus [4] is recorded as 90%. Further, the OD in the data set on Mus musculus [3] was 500 mg/kg.

In the data set listed under Mus musculus [2], `Cc1cccc2c(=O)c3cccc([C@@H](C)C(=O)O)c3oc12` had an Activity greater than 90%. The same molecule registered an OD in the data set on Mus musculus [3] of 220 mg/kg. In data set [5], this molecule displayed a Range of 220.

Regarding `O=C(Cc1cccc2c(=O)c3ccccc3oc12)NS(=O)(=O)c1ccccc1`, the Rm in data set [1] stood at 0.51. In the data set filed under Mus musculus [2], this molecule came in with an Activity of less than 50%. For the same molecule, in the data set with Mus musculus [3], the OD was 750 mg/kg.

Regarding `CN(C)CCOC(=O)Cc1cccc2c(=O)c3ccccc3oc12`, the Rm in data set [1] is listed as -0.24. The molecule also yielded an Activity in the data set filed under Mus musculus [4] of 90%. In the data set with Mus musculus [3], the OD turned out to be 330 mg/kg.

Take `O=C(O)c1cccc2c(=O)c3ccccc3oc12`: the Rm in data set [1] worked out at 0.49. Also, the Activity in the data set listed under Mus musculus [2] is on record as less than 50%. The OD in the data set with Mus musculus [3] came to 220 mg/kg.

In data set [1], `O=c1c2ccccc2oc2c(CP(=O)(O)O)cccc12` had a Rm of -0.48. This molecule came in with an Activity in the data set filed under Mus musculus [2] of less than 50%. Besides, the OD in the data set with Mus musculus [3] stood at 750 mg/kg.

Molecule `Cc1cccc2c(=O)c3cccc(C(C)C(=O)O)c3oc12` (configuration not stated) showed a Rm in data set [1] of 0.88. The Activity in the data set filed under Mus musculus [2] is greater than 90%. The molecule further showed an OD in the data set with Mus musculus [3] of 150 mg/kg. This molecule also had a Range in data set [5] of 150.

`CC(C(=O)O)c1cccc2c(=O)c3ccccc3oc12` (configuration not stated) gave a Rm in data set [1] of 0.85. The molecule also came in with an Activity in the data set listed under Mus musculus [2] greater than 90%. In the data set with Mus musculus [3], the OD came to 500 mg/kg. Also, the Range in data set [5] is 500.

Molecule `O=c1c2ccccc2oc2c(CS(=O)(=O)O)cccc12` came in with a Rm in data set [1] of -0.59. Further, the Activity in the data set filed under Mus musculus [2] was less than 50%. This molecule also gave an OD in the data set on Mus musculus [3] of 330 mg/kg.

In data set [1], `O=C(O)C(F)c1cccc2c(=O)c3ccccc3oc12` (configuration not stated) came in with a Rm of 0.75. The molecule further had an Activity in the data set filed under Mus musculus [2] of less than 50%. Besides, in the data set with Mus musculus [3], the OD worked out at 750 mg/kg.

Turning to `O=C(O)COc1cccc2c(=O)c3ccccc3oc12`, the Rm in data set [1] is on record as 0.21. For the same molecule, in the data set listed under Mus musculus [2], the Activity is on record as less than 50%. Moreover, the OD with Mus musculus [3] came out at 750 mg/kg.

With `NC(C(=O)O)c1cccc2c(=O)c3ccccc3oc12` (configuration not stated), the Rm in data set [1] was -0.53. Also, in the data set filed under Mus musculus [4], the Activity was determined as 90%. Besides, the OD in the data set with Mus musculus [3] came to 750 mg/kg.

`Cc1cccc2c(=O)c3cccc([C@H](C)C(=O)O)c3oc12`: the Activity in the data set listed under Mus musculus [2] is listed as greater than 90%. Further, the OD in the data set with Mus musculus [3] is 65 mg/kg.

`O=C(O)C(O)c1cccc2c(=O)c3ccccc3oc12` (configuration not stated) yielded a Rm in data set [1] of 0.04. This molecule yielded an Activity in the data set filed under Mus musculus [4] of 90%. Besides, the OD in the data set on Mus musculus [3] amounted to 750 mg/kg.

For the molecule `N=C(N)SCc1cccc2c(=O)c3ccccc3oc12`, in data set [1], the Rm is recorded as -0.2. The Activity in the data set filed under Mus musculus [2] is given as less than 50%. The molecule also had an OD in the data set with Mus musculus [3] of 220 mg/kg.

For `Cc1ccc2c(=O)c3cccc(CC(=O)O)c3oc2c1C` [VADIMEZAN], the Rm in data set [1] worked out at 0.49. In the data set listed under Mus musculus [2], this molecule gave an Activity greater than 90%. The molecule also registered an OD with Mus musculus [3] of 30 mg/kg. In data set [5], the Range turned out to be 30.

For `O=C(O)Cc1cccc2c(=O)c3ccccc3oc12`, the Rm in data set [1] was found to be 0.64. Moreover, the Activity in the data set filed under Mus musculus [2] is on record as greater than 90%. The OD in the data set with Mus musculus [3] worked out at 220 mg/kg.

In data set [1], `CCOP(=O)(O)Cc1cccc2c(=O)c3ccccc3oc12` gave a Rm of -0.04. This molecule also returned an Activity in the data set filed under Mus musculus [2] of less than 50%. Also, the OD with Mus musculus [3] was 750 mg/kg.

Molecule `CN(C)CCNC(=O)Cc1cccc2c(=O)c3ccccc3oc12` displayed a Rm in data set [1] of -0.27. Besides, the Activity in the data set listed under Mus musculus [4] worked out at 90%. The molecule further returned an OD in the data set on Mus musculus [3] of 750 mg/kg.
